Source: ChEMBL document CHEMBL4715748, “Synthesis and biological investigation of new equatorial (β) stereoisomers of 3-aminotropane arylamides with atypical antipsychotic profile” (Bioorg Med Chem, 2016)
The source made the active and inactive calls. No cut-off for these calls is given here.

Experiments:
D(2) dopamine receptor = D(2) dopamine receptor (Rattus norvegicus, UniProt P61169); experiment: Displacement of [3H] Spiperone from rat striatum dopamine D2 receptor measured after 30 mins by liquid scintillation counter method
Sequence of D(2) dopamine receptor (P61169 whole entry): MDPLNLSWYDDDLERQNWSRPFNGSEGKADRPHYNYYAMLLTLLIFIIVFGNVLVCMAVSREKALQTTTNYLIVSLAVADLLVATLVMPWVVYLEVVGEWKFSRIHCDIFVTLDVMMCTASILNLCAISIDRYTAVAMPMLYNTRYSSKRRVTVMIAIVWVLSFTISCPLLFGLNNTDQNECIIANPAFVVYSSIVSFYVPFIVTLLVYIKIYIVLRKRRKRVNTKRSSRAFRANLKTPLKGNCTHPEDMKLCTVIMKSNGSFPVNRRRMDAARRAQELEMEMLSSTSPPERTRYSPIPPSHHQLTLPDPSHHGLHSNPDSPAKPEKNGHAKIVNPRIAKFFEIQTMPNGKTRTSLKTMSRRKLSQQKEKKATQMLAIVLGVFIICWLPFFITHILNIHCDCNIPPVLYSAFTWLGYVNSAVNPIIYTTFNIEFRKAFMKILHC
Outline: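 Competition binding in rat brain tissue membranes against D2, 5-HT1A and 5-HT2A sites; Ki reported as mean ± S.E.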

[1] = Effect on body temperature in Swiss Albino mouse assessed as rectal body temperature at 20 mg/kg, ip measured after 60 mins by thermometer (reference value: 0.33 to 0.61 degreeC); assay type: ADME, organism-based; conditions: in vivo, 1 h
[2] = Effect on body temperature in Swiss Albino mouse assessed as rectal body temperature at 10 mg/kg, ip measured after 120 mins by thermometer (reference value: 0.15 to 1.11 degreeC); assay type: organism-based; conditions: in vivo, 2 h
[3] = Effect on body temperature in Swiss Albino mouse assessed as rectal body temperature at 20 mg/kg, ip measured after 120 mins by thermometer (reference value: 0.15 to 1.11 degreeC); assay type: ADME, organism-based; conditions: in vivo, 2 h
Mus musculus [4] = experiment: Effect on 8-OH-DPAT-induced hypothermia in Swiss albino mouse assessed as change in rectal body temperature at 10 mg/kg, ip pretreated with compound for 45 mins followed by 8-OH-DPAT challenge and measured after 15 min by thermometer (reference value: -1.82 to -1.66 degreeC); assay type: functional, organism-based; conditions: time 60.0 min
Mus musculus [5] = experiment: Effect on 8-OH-DPAT-induced hypothermia in Swiss albino mouse assessed as change in rectal body temperature at 10 mg/kg, ip pretreated with compound for 45 mins followed by 8-OH-DPAT challenge and measured after 30 min by thermometer (reference value: -1.36 to -1.12 degreeC); assay type: functional, organism-based; conditions: time 75.0 min
[6] = Effect on 8-OH-DPAT-induced lower lip retraction in Wistar rat at 10 mg/kg, ip pretreated with compound for 45 mins followed by 8-OH-DPAT challenge and measured after 15 mins (reference value: 2.7 to 2.8); assay type: functional; conditions: time 60 min, 1 h
Mus musculus [7] = experiment: Antipsychotic activity Swiss Albino mouse assessed as inhibition of DOI-induced head twitching by measuring number of episodes at 0.625 mg/kg, ip administered 30 mins prior to DOI stimulation (reference value: 19.63 to 19.88); assay type: functional; conditions: 0.5 h
Outline: (§1)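 Male Albino Swiss mice (24–28 g) were habituated to sawdust-lined cages 20 min before the first treatment. Compounds were suspended in 1% aqueous Tween 80 and given i.p. 30 min before (±)-DOI, 2.5 mg/kg i.p. in aqueous solution. Head twitches were counted blind over 20 min, n=8 per group, mean ± SEM, one-way ANOVA with Dunnett's test.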

Mus musculus [8] = experiment: Antipsychotic activity Swiss Albino mouse assessed as inhibition of DOI-induced head twitching by measuring number of episodes at 2.5 mg/kg, ip administered 30 mins prior to DOI stimulation (reference value: 19.63 to 19.88); assay type: functional; conditions: 0.5 h; outline: as §1
Mus musculus [9] = experiment: Antipsychotic activity in Swiss Albino mouse assessed as inhibition of apomorphine-induced climbing behaviour at 10 mg/kg, ip administered 30 mins prior to APO challenge and measured after 60 mins; assay type: functional, organism-based; conditions: time 90.0 min
Outline: (§2)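 Male Albino Swiss mice received compound i.p. (10 mg/kg in 1% Tween 80) 30 min before the test and apomorphine 2.5 mg/kg s.c. 10 min before the test. Each mouse was placed in a cage with a metal grid and scored positive when all four paws were on the grid. Blinded observation every 10 min to 60 min, then at 120 min. n=8, Fisher's exact test with Yates' correction.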

[10] = Metabolic stability in pooled human liver microsomes at 2.5 uM measured over 45 mins in presence of NADPH by LC-MS analysis; assay type: ADME, Microsome; conditions: 0.75 h
Outline: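 Compound at 2.5 μM (added from 100 μM stock in 50/50 acetonitrile/water) with 1 mg/mL pooled human liver microsomes and 250 μM NADPH in 0.1 M potassium phosphate pH 7.4 at 37 °C after 5-min preincubation. Sampled at 5, 10, 15, 30, 45 min into ice-cold acetonitrile with atropine internal standard; parent quantified by LC-MS (ESI+, [M+H]+); no-NADPH controls; half-time derived.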

Mus musculus [11] = experiment: Antipsychotic activity in Swiss Albino mouse assessed as inhibition of apomorphine-induced climbing behaviour at 10 mg/kg, ip administered 30 mins prior to APO challenge and measured after 30 mins; assay type: functional, organism-based; conditions: time 60.0 min; outline: as §2
Mus musculus [12] = experiment: Antipsychotic activity in Swiss Albino mouse assessed as inhibition of apomorphine-induced climbing behaviour at 10 mg/kg, ip administered 30 mins prior to APO challenge and measured after 40 mins; assay type: functional, organism-based; conditions: time 70.0 min; outline: as §2

Compound	Ki (D(2) dopamine receptor)	deltaT [1]	deltaT [2]	deltaT [3]	deltaT (Mus musculus [4])	deltaT (Mus musculus [5])	Activity [6]	Activity (Mus musculus [7])	Activity (Mus musculus [8])	inhibition (Mus musculus [9])	Stabilty [10]	inhibition (Mus musculus [11])	inhibition (Mus musculus [12])
O=C(NC1CC2CCC(C1)N2Cc1ccc(F)cc1)c1ccc2ccccc2c1 (stereo not given)	137 nM	0.46 °C	0.59 °C	0.54 °C	-1.55 °C	-1.32 °C	2.5	17.63	5.75	Active	Stable	–	–
O=C(NC1CC2CCC(C1)N2Cc1cccc(Br)c1)c1ccc2ccccc2c1 (stereo not given)	11.6 nM	0.49 °C	1.14 °C	1.23 °C	-1.32 °C	-1.62 °C	2.4	–	14.5	–	Stable	Active	–
Cc1cccc(CN2C3CCC2CC(NC(=O)c2ccc4ccccc4c2)C3)c1 (stereo not given)	3.3 nM	0.47 °C	0.27 °C	0.24 °C	-0.7 °C	-0.97 °C	2.3	–	13	–	–	Active	–
O=C(NC1CC2CCC(C1)N2Cc1cccc(Cl)c1)c1ccc2ccccc2c1 (stereo not given)	3.6 nM	0.41 °C	1.16 °C	1 °C	-1.03 °C	-1.22 °C	2.6	–	17.25	–	Stable	–	–
O=C(NC1CC2CCC(C1)N2Cc1cccc(F)c1)c1ccc2ccccc2c1 (stereo not given)	214 nM	0.43 °C	0.74 °C	0.81 °C	-1.6 °C	-1.37 °C	2.4	17.38	11.38	–	Stable	–	Active
